Assay results as given in the array DNA melting data of Ke et al. (doi:10.1101/2024.01.08.574731).

What was measured:
[1] = folding enthalpy; higher = less favourable; fluorescence melt of hairpins on a sequencing array, two-state fit; conditions: sodium 0.088 M
Summary of the method: (§1)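 Two-state fits, bootstrapped, provided melting temperature and folding enthalpy from Cy3 fluorescence normalised to pre-quench Cy3 and to control constructs. Library hairpins with annealed Cy3 and quencher oligos were imaged on a sequenced MiSeq flow cell in 50 mM Na-HEPES pH 8.0, 25 mM NaCl, at 2.5 °C intervals up to 60 °C. Four replicates were combined with inverse-variance weighting. A 9.35 °C upward shift was applied to fitted temperatures to match UV melts.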

[2] = melting temperature; fluorescence melt of hairpins on a sequencing array, two-state fit, raised by 9.35 °C to match UV melts; conditions: sodium 0.088 M
Summary of the method: as §1

Row | Sequence | folding enthalpy [1] | Tm [2]
1 | GCATCTGGAAACGGATGC (((((.(....).))))) | -187 kJ/mol | 53.8 °C
2 | GCATGCGAAAGCAACTGC ((((((....)))..))) | -59.2 kJ/mol | 40.2 °C
3 | GCATGCGGAAACACACGC ((.((.(....).)).)) | -42.8 kJ/mol | 30.4 °C
4 | GCATGCGGAAACACATGC (((((.(....).))))) | -176 kJ/mol | 49.7 °C
5 | GCATGCGGAAACGCACGC ((.((((....)))).)) | -107 kJ/mol | 52.1 °C
6 | GCATGCGGAAACGTATGC ((((.((....)).)))) | -173 kJ/mol | 56.1 °C
7 | GCATGGCCGAAAGGCTGC (((..(((....)))))) | -55 kJ/mol | 53.3 °C
8 | GCATGGCGAAAGCCACGC ((.((((....)))).)) | -73.8 kJ/mol | 60.9 °C
9 | GCATGGCGAAAGCCCAGC ((..(((....)))..)) | -50.4 kJ/mol | 46.3 °C
10 | GCATGGCGAAAGCCCCGC ((..(((....)))..)) | -51.8 kJ/mol | 29.6 °C
11 | GCATGGCGAAAGCCCGGC ((..(((....)))..)) | -65.8 kJ/mol | 43.3 °C
12 | GCATGGCGAAAGCCGCGC ((..(((....)))..)) | -82.5 kJ/mol | 61.1 °C
13 | GCATGGCGAAAGCCGGGC ((..(((....)))..)) | -74.1 kJ/mol | 60.4 °C
14 | GCATGGCGAAAGCCTAGC ((..(((....)))..)) | -74.7 kJ/mol | 52.1 °C
15 | GCATGGCGAAAGCCTGC (((.(((....)))))) | -113 kJ/mol | 63.8 °C
16 | GCATGGCGAAAGCGAGGC ((.(.((....)).).)) | -79.5 kJ/mol | 47.3 °C
17 | GCATGGCGAAAGCGGTGC (((..((....))..))) | -99.7 kJ/mol | 56.1 °C
18 | GCATGGCGAAAGCTTTGC (((..((....))..))) | -89.4 kJ/mol | 46.7 °C
19 | GCATGGGGAAACCTGTGC (((..((....))..))) | -127 kJ/mol | 44.3 °C
20 | GCATGGTCGAAAGACTGC (((..(((....)))))) | -75.9 kJ/mol | 39.8 °C
21 | GCATGTGGAAACATGTGC (((..((....))..))) | -132 kJ/mol | 49.6 °C
22 | GCATTACGAAAGTACTGC (((.(((....))).))) | -153 kJ/mol | 46.4 °C
23 | GCATTACGAAAGTATGC (((.(((....)))))) | -112 kJ/mol | 48.7 °C

Row | Sequence | folding enthalpy [1] | Tm [2]
24 | GCATTAGGAAACTAACGC ((.((((....)))).)) | -94.7 kJ/mol | 31.7 °C
25 | GCATTCGAAAGAAAGTGC ((((((....)))..))) | -52.1 kJ/mol | 30.4 °C
26 | GCATTCGAAAGAACATGC ((((((....)))..))) | -65.9 kJ/mol | 33 °C
27 | GCATTCGAAAGAAGCTGC ((((((....)))..))) | -98.4 kJ/mol | 40.8 °C
28 | GCATTCGAAAGAAGTTGC ((((((....)))..))) | -30.8 kJ/mol | 26 °C
29 | GCATTCGGAAACGAGTGC (((.(((....))).))) | -195 kJ/mol | 53 °C
30 | GCATTGCCGAAAGGCTGC (((..(((....)))))) | -61.8 kJ/mol | 46.5 °C
31 | GCATTGCGAAAGCACCGC ((..(((....)))..)) | -44.7 kJ/mol | 34.5 °C
32 | GCATTGCGAAAGCGAAGC ((.(.((....)).).)) | -60.5 kJ/mol | 38.9 °C
33 | GCATTGCGAAAGCGACGC ((.(.((....)).).)) | -69.2 kJ/mol | 49.3 °C
34 | GCATTGCGAAAGCGAGGC ((.(.((....)).).)) | -87.9 kJ/mol | 59.1 °C
35 | GCATTGCGAAAGCTCTGC (((..((....))..))) | -98.4 kJ/mol | 39.2 °C
36 | GCATTGCGAAAGCTTTGC (((..((....))..))) | -89.5 kJ/mol | 49.1 °C
37 | GCATTTCGAAAGAAGTGC (((.(((....))).))) | -191 kJ/mol | 51.4 °C
38 | GCCAAAGGAAACTCTGGC ((((.((....)).)))) | -136 kJ/mol | 35.4 °C
39 | GCCAACGAAAGTTAAGGC ((((((....)))..))) | -107 kJ/mol | 45.8 °C
40 | GCCAACGAAAGTTGCGGC ((((((....)))..))) | -70.5 kJ/mol | 51.5 °C
41 | GCCAACGAAAGTTGTGGC ((((((....)))..))) | -77 kJ/mol | 48.4 °C
42 | GCCAACGAAAGTTTAGGC ((((((....)))..))) | -118 kJ/mol | 43.8 °C
43 | GCCAACGGAAACGTCGGC (((.(((....))).))) | -179 kJ/mol | 51.1 °C
44 | GCCAAGCGAAAGCAAGGC (((..((....))..))) | -99.2 kJ/mol | 59.2 °C
45 | GCCAAGCGAAAGCCTCGC ((.(.((....)).).)) | -24.8 kJ/mol | 23.1 °C
46 | GCCAAGCGAAAGCTATGC ((..(((....)))..)) | -55.1 kJ/mol | 33.9 °C

Row | Sequence | folding enthalpy [1] | Tm [2]
47 | GCCAAGCGAAAGCTCAGC ((..(((....)))..)) | -56.9 kJ/mol | 37.3 °C
48 | GCCAAGCGAAAGCTCGGC (((.(((....))).))) | -163 kJ/mol | 57.4 °C
49 | GCCAAGCGAAAGCTTAGC ((.((((....)))).)) | -73.8 kJ/mol | 48.9 °C
50 | GCCAAGGGAAACCTTAGC ((.((((....)))).)) | -80.7 kJ/mol | 33.2 °C
51 | GCCAAGGGAAACCTTGGC (((((((....))))))) | -157 kJ/mol | 68.8 °C
52 | GCCAATCCGAAAGGAGGC (((..(((....)))))) | -92.8 kJ/mol | 47 °C
53 | GCCAATGGAAACACTGGC ((((.((....)).)))) | -133 kJ/mol | 41.9 °C
54 | GCCAATGGAAACATCGGC (((.(((....))).))) | -121 kJ/mol | 44 °C
55 | GCCAATGGAAACATTGAC (.(((((....))))).) | -92.9 kJ/mol | 37.7 °C
56 | GCCACACCGAAAGGTGGC (((..(((....)))))) | -51.6 kJ/mol | 55.6 °C
57 | GCCACAGGAAACTACGGC (((..((....))..))) | -129 kJ/mol | 39.5 °C
58 | GCCACCGAAAGGTAAGGC ((((((....)))..))) | -113 kJ/mol | 52.6 °C
59 | GCCACCGAAAGGTACGGC ((((((....)))..))) | -104 kJ/mol | 49 °C
60 | GCCACCGAAAGGTATGGC ((((((....)))..))) | -155 kJ/mol | 52.8 °C
61 | GCCACCGAAAGGTCGGC ((((((....))).))) | -125 kJ/mol | 59 °C
62 | GCCACCGAAAGGTCGGGC ((((((....)))..))) | -107 kJ/mol | 48 °C
63 | GCCACCGAAAGGTTCGGC ((((((....)))..))) | -70.2 kJ/mol | 46.5 °C
64 | GCCACCGAAAGGTTGGC ((((((....))).))) | -142 kJ/mol | 60.5 °C
65 | GCCACCGAAAGGTTGGGC ((((((....)))..))) | -87.1 kJ/mol | 52.6 °C
66 | GCCACCGCGAAAGCGGGC (((..(((....)))))) | -30.8 kJ/mol | 47.5 °C
67 | GCCACCGGAAACAGTGGC (((((.(....).))))) | -128 kJ/mol | 52.6 °C
68 | GCCACCGGAAACGACGGC (((..((....))..))) | -104 kJ/mol | 41.4 °C
